# Data as given in the RNAGym collection of RNA variant scans (doi:10.1126/science.aae0568).
# This sample holds only a part of the variants without activity.
# B1: tRNA (parent)
# chain: GUUCCGUUGGCGUAAUGGUAACGCGUCUCCCUCCUAAGGAGAAGACUGCGGGUUCGAGUCCCGUACGGAACG
# Variants of: B1
# Experiment: yeast fitness relative to wild type (ratio to wild type); higher = fitter; tRNA-Arg(CCU), competitive growth, 37 C, YPD
# Outline: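 Amplicons of the tRNA-Arg(CCU) gene were sequenced, 100-nucleotide paired-end, from the start population and from each end population of a pooled yeast competition. The competition, in six parallel replicates, lasted 24 hours in YPD at 37°C. Fitness relative to wild type was calculated from changes in genotype frequencies. Genotypes had to have ≥ 100 starting reads, and estimates < 0.5 were set to 0.5.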
row,Variant,yeast fitness
1,GUUCCGUUGGCGCAAUGGUAACGCGUCUCCCUCCUAAGGAGAAGACUGCGGGUUCGAGGCCCGUACGCAACG [U13C U59G G68C],≤ 0.5
2,GUUCCGUUGGCGCAAUGGUAACGCGUCUCCCUCCUAAGGAGAAGACUGCGGGUUCGAGUCCCGCACGGAACG [U13C U64C],1.04
3,GUUCCGUUGGCGGCAUGGUAACGCGUCUCCCUCCUAAGGCGUAGACUGCGGGUUCGAGUCCCGUACGGAACG [U13G A14C A40C A42U],≤ 0.5
4,GUUCCGUUGGCGGCAUGGUAACGCGUCUCCCUCCUAAGGAGUAGACUGCGAGUACAAGUCCCGUACGGAACG [U13G A14C A42U G51A U54A G56A],≤ 0.5
5,GUUCCGUUGGCGGCAUGGUAACGCGUCUCCCUCCUAAGCAAAAGACUGCGGGUUCGAGUGUGGUUCGGAACG [U13G A14C G39C G41A C60G C61U C62G A65U],≤ 0.5
6,GUUCCGUUGGCGGGAUAGUAACGCGUCUCCCUCCUAAGCAGAAGACUGCGGGUUCGAGUCCCGUACGGAACG [U13G A14G G17A G39C],0.758
7,GUUCCGUUGGCGGUAAUGUAACGCGUCUCCCUCCUAAGGAGAAGACUGCGGGUUCGAGUCCCGUACCGAACG [U13G A14U U16A G17U G67C],≤ 0.5
8,GUUCCGUUGGCGGAAUGGUCACGCGUCUCCCUCCUAAGGAGAAGACUGCGGGUUUGAGUCCCGUACGGUACG [U13G A20C C55U A69U],0.565
9,GUUCCGUUGGCGGAAUGGUGAGGCGUCUCCCUCCUAAGGAGAAGACUGCGGGUUCGAGUCCCGUACGGAACG [U13G A20G C22G],0.581
10,GUUCCGUUGGCGGAAUGGUGACGCGUCACCCUCCUAAGGAGAAGACUGCGGGUUCGAGUCCCGUACGGAUCG [U13G A20G U28A A70U],0.873
11,GUUCCGUUGGCGGAAUGGUUACGCGUCUCCCUCCUAAGGAGAAGACUGCGGGUUCGAGUCCCGUACGGAACG [U13G A20U],1.03
12,GUUCCGUUGGCGGAAUGGUUAUGAGUCUCCCUCCUAAGGAGAAGGCUGCGGGUUUGAGUCCCGUACGGAACG [U13G A20U C22U C24A A45G C55U],≤ 0.5
13,GUUCCGUUGGCGGAAUGGUUACGCGUCUCCCUCCUAAGGAGAAGACUGCGGGUUCGAGACCCGUACGGAACG [U13G A20U U59A],≤ 0.5
14,GUUCCGUUGGCGGAAUGGUUACGCGUCUCCCUCCUAAGGAGAAGACUGCGGGUUCGAGACCCGUAUGGAACG [U13G A20U U59A C66U],≤ 0.5
15,GUUCCGUUGGCGGAAUGGUACCGCGUCUCCCUCCUAAGGAGAAGAUUGCAGGUUCGAGUCCCGAACGGUACG [U13G A21C C46U G50A U64A A69U],≤ 0.5
16,GUUCCGUUGGCGGAAUGGUAUCGCGUCUCCCUCCUAAGGAGAAGACUGCGGGUUCGAGUCCCGUACGGAACG [U13G A21U],1.09
17,GUUCCGUUGGCGGAAUGGUAUAGCAUCUCCCUCCUAAGGAGAAGACUGCGGUUUCGAGUCCCGUACGGAACG [U13G A21U C22A G25A G52U],≤ 0.5
18,GUUCCGUUGGCGGAAUGGUAACGCGUCUCCCUCCUCAGGAGAAGACUGCGGGUUCGAGUCCCGUACGGAACG [U13G A36C],0.52
19,GUUCCGUUGGCGGAAUGGUAACGCGUCUCCCUCCUGAGGAGAAGACUGCGGGUUCGAGUCCCGUACGGAACG [U13G A36G],0.913

row,Variant,yeast fitness
1,GUUCCGUUGGCGGAAUGGUAACGCGUCUCCCUCCUACGGAGAAGACUGCGGGUUCGAGUCCCGUACGGAGCG [U13G A37C A70G],0.539
2,GUUCCGUUGGCGGAAUGGUAACGCGUCUCCCUCCUAAGGAGUAAACUGAGGGUUCGAGUCCCGUACGGAACG [U13G A42U G44A C49A],0.602
3,GUUCCGUUGGCGGAAUGGUAACGCGUCUCCCUCCUAAGGAGAAGUCUGCGGGUUCGAGUCCCGUACGGAACG [U13G A45U],0.964
4,GUUCCGUUGGCGGAAUGGUAACGCGUCUCCCUCCUAAGGAGAAGUCUGCGGGUUCGAGUCCCGUACGGACCG [U13G A45U A70C],0.649
5,GUUCCGUUGGCGGAAUGGUAACGCGUCUCCCUCCUAAGGAGAAGACUGCGGGUUCGUGUCCCGUACGGAACG [U13G A57U],0.6
6,GUUCCGUUGGCGGAAUGGUAACGCGUCUCCCUCCUAAGGAGAAGACUGCGGGUUCGAGUCCCGUACGGCACG [U13G A69C],0.951
7,GUUCCGUUGGCGGAAUGGUAACGCGUCUCCCUCCUAAGGAGAAGACUGCGGGUUCGAGUCCCGUACGGACCG [U13G A70C],0.843
8,GUUCCGUUGGCGGAAUGGUAACGCGUCUCCCUCCUAAGGAGAAGACUGCGGGUUCGAGUCCCGUACGGAGCG [U13G A70G],0.831
9,GUUCCGUUGGCGGAAUGGUAACGCGUCUCCCUCCUAAGGAGAAGACUGCGGGUUCGAGUCCCGUACGGAUCG [U13G A70U],1.11
10,GUUCCGUUGGCGGAAUGGUAAGGCGUCUCUCUCCUGAGGUGAAGACUGCGGGUGCGAGUCCCGUACGGAACG [U13G C22G C30U A36G A40U U54G],≤ 0.5
11,GUUCCGUUGGCGGAAUGGUAAUGCGUCUCCCUCCUAAGGAGAAGACUGCGGGUUCGAGUCCCGUACGGACCG [U13G C22U A70C],0.748
12,GUUCCGUUGGCGGAAUGGUAAUGCGUCUCCCUCCUAAGGAGAAGACUGCGGGUUCGAGUCCCGUACGGAUCG [U13G C22U A70U],0.751
13,GUUCCGUUGGCGGAAUGGUAAUGCGUCUCCAUCCUAAGGAGAAGACUGCGGGUUCGAGUCCCGUACGGAUCG [U13G C22U C31A A70U],≤ 0.5
14,GUUCCGUUGGCGGAAUGGUAAUGCGUCUCCAUCCUAAGGAGAAGACUGCGGGUUCGAGUCCUGUCCGGAACG [U13G C22U C31A C62U A65C],≤ 0.5
15,GUUCCGUUGGCGGAAUGGUAAUGCGUCUCCCUCCUAAGGAGAAAACUGCGGGUUCGAGUCCCGUACGGAACG [U13G C22U G44A],0.641
16,GUUCCGUUGGCGGAAUGGUAAUGCGUCCCCAUCCUAAGGAGAAGACUGCGGGUUCGAGUCCCGUACGGAACG [U13G C22U U28C C31A],≤ 0.5
17,GUUCCGUUGGCGGAAUGGUAACGAGUCUCCCUCCUAAGGAGAAGACUGCGGGUUCGAGUCCCGUACGGAACG [U13G C24A],0.602
18,GUUCCGUUGGCGGAAUGGUAACGAGUCUCCCUCCUAAGGAGAAGGCUGCGGGUUCGAGUCCCGUACGGAACG [U13G C24A A45G],≤ 0.5
